Measured values as given in ChEMBL document CHEMBL1132711 (J Med Chem, 1999).

Columns and labels:
[1] = target: T1, Progesterone receptor (Homo sapiens, UniProt P06401); assay: (§1) Compound was tested for agonistic activity by cotransfection assay against human Progesterone receptor in CV-1 cells; format: functional, cell-based
T1 sequence (P06401 whole entry): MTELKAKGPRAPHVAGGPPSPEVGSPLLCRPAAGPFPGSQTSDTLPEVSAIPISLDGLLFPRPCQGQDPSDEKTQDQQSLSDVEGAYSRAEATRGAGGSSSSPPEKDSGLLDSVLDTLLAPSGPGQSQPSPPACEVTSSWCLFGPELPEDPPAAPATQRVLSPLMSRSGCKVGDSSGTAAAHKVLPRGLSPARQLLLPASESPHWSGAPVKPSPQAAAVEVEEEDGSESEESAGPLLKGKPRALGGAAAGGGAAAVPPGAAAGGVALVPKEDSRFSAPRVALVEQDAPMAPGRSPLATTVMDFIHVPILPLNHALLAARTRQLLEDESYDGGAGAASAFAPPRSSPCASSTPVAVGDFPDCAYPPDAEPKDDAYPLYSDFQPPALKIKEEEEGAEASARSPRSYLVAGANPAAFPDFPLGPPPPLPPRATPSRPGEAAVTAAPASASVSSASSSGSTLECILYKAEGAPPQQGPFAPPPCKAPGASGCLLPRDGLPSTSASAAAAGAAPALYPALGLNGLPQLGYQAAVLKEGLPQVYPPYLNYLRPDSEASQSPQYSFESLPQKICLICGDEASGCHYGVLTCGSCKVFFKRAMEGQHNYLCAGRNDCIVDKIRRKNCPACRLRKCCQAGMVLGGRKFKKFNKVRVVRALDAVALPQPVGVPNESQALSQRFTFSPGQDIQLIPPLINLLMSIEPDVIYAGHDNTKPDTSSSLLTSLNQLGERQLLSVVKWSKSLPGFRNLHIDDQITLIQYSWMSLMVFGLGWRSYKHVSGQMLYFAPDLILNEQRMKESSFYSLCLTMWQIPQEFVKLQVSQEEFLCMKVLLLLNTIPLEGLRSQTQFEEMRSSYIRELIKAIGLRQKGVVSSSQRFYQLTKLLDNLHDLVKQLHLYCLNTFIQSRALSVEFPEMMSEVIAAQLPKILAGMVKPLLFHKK

[2] = target: T1, Progesterone receptor; assay: Compound was evaluated for its binding affinity against baculovirus expressed Progesterone receptor
[3] = target: T2, Progesterone receptor (Homo sapiens) (UniProt P06401); assay: as §1; format: functional, cell-based
T2 sequence (whole entry): T1 sequence (P06401 whole entry)

[4] = target: T1, Progesterone receptor; assay: (§2) Agonistic activity by cotransfection assay against human Progesterone receptor in T47D cells; format: functional, cell-based
[5] = target: T2, Progesterone receptor (Homo sapiens); assay: as §2; format: functional, cell-based
Method in brief: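 T47D human breast cancer cells (high endogenous hPR) incubated with test compound in 96-well format; alkaline phosphatase expression measured by absorbance. […] EC50 from full dose–response curves; mean of at least three separate experiments in triplicate, or single experiment where no error given.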

[6] = target: T1, Progesterone receptor; assay: (§3) Antagonistic activity by cotransfection assay against human Progesterone receptor in CV-1 cells; format: functional, cell-based
[7] = target: T2, Progesterone receptor (Homo sapiens); assay: as §3; format: functional, cell-based
[8] = target: T3, Glucocorticoid receptor (Homo sapiens, UniProt P04150)
T3 sequence (P04150 whole entry): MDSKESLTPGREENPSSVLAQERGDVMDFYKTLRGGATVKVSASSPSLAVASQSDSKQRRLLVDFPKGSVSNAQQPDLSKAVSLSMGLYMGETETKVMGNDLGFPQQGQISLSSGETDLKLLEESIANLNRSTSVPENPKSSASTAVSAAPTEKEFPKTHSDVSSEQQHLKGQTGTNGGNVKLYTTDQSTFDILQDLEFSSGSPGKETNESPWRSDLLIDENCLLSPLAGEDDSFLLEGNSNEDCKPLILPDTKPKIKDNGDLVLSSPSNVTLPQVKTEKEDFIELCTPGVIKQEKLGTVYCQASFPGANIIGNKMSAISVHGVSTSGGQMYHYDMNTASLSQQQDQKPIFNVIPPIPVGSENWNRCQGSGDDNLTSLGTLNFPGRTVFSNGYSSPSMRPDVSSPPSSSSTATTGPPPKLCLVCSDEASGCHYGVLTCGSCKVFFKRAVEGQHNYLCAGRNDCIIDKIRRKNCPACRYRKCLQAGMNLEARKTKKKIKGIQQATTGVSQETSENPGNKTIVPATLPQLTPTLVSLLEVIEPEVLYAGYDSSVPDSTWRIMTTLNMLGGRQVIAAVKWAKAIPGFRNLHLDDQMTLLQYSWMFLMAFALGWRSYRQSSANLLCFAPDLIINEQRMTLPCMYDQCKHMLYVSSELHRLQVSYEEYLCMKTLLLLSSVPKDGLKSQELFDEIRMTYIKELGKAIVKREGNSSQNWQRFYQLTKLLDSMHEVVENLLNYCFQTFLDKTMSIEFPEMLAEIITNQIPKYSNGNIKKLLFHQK

[9] = target: T4, Androgen receptor (Homo sapiens, UniProt P10275)
T4 sequence (P10275 whole entry): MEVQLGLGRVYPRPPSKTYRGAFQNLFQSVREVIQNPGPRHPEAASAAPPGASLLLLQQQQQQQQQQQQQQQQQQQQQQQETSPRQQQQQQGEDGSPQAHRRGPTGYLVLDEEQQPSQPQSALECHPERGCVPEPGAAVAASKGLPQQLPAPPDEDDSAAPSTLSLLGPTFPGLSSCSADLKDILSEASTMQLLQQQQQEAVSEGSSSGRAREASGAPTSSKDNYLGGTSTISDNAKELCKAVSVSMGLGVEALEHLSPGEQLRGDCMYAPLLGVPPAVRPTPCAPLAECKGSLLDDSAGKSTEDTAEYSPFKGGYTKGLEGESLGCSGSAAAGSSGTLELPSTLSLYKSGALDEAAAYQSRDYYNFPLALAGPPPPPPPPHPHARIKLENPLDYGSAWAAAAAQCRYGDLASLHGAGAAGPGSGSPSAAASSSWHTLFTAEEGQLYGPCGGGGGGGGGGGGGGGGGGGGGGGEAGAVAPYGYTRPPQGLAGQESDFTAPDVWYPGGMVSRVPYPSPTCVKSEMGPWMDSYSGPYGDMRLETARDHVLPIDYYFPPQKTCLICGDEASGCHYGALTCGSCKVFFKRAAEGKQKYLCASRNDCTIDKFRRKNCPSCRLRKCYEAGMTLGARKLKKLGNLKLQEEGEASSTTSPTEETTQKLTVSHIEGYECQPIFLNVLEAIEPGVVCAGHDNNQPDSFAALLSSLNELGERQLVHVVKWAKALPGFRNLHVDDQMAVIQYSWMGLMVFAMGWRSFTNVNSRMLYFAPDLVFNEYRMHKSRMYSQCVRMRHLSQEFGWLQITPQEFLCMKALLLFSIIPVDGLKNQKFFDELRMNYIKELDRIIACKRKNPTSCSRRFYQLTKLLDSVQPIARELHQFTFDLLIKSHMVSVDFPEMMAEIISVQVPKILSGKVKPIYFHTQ

EC50 [1] | Ki [2] | Efficacy [3] | EC50 [4] | Efficacy [5] | IC50 [6] | Efficacy [7] | Ki [8] | Ki [9] | SMILES
47 nM | 6.3 nM | 114% |  |  |  |  |  |  | CC1CC(C)(C)Nc2ccc3c(c21)/C(=C/c1cccc(F)c1)Oc1ccccc1-3 (configuration not stated)
9.8 nM | 5.3 nM | 36% |  |  |  |  |  |  | CC1(C)Nc2ccc3c(c2C(C)(C)C1=O)C(c1ccc(Cl)cc1)Oc1ccccc1-3 (configuration not stated)
 | 24.6 nM |  |  |  | 376 nM | 84% |  |  | CC1(C)CC(=O)c2c(ccc3c2C(c2ccc(Cl)cc2)Oc2ccccc2-3)N1 (configuration not stated)
 |  | 102% |  | 107% |  |  | 913 nM | 698 nM | C[C@H]1C(=O)C(C)(C)Nc2ccc3c(c21)[C@H](c1ccc(Cl)cc1)Oc1ccccc1-3
1300 nM | 10.5 nM | 28% |  |  | 140 nM | 50% |  |  | CC1(C)C=Cc2c(ccc3c2C(c2ccc(Cl)cc2)Oc2ccccc2-3)N1 (configuration not stated)
14 nM | 16.6 nM | 93% | 37 nM | 85% |  |  | 257 nM | 1090 nM | C[C@@H]1C(=O)C(C)(C)Nc2ccc3c(c21)[C@H](c1cccc(C(F)(F)F)c1)Oc1ccccc1-3
 |  |  |  | 90% |  |  |  |  | CC(=O)O[C@]1(C(C)=O)CC[C@H]2[C@@H]3C[C@H](C)C4=CC(=O)CC[C@]4(C)[C@H]3CC[C@@]21C
9 nM | 28.6 nM | 103% | 35 nM | 102% |  |  | 909 nM | 1080 nM | C[C@H]1C(=O)C(C)(C)Nc2ccc3c(c21)[C@H](c1ccccc1)Oc1ccccc1-3
124 nM |  | 30% |  |  | 1760 nM | 81% |  |  | C=C1CC(C)(C)Nc2ccc3c(c21)C(c1ccc(Cl)cc1)Oc1ccccc1-3 (configuration not stated)
10 nM | 6.6 nM | 92% | 23.5 nM | 92% |  |  | 249 nM | 732 nM | C[C@@H]1C(=O)C(C)(C)Nc2ccc3c(c21)[C@H](c1ccccc1)Oc1ccccc1-3
 | > 500 nM |  |  |  | 3200 nM | 69% |  |  | C[C@@H]1c2c(ccc3c2[C@H](c2ccc(Cl)cc2)Oc2ccccc2-3)NC(C)(C)[C@H]1O
39 nM | 10.1 nM | 39% |  |  |  |  |  |  | C[C@H]1CC(C)(C)Nc2ccc3c(c21)[C@H](c1ccc(Cl)cc1)Oc1ccccc1-3

Further lines, the molecule ahead of its results:

SMILES | EC50 [1] | Ki [2] | Efficacy [3] | EC50 [4] | Efficacy [5] | IC50 [6] | Efficacy [7] | Ki [8] | Ki [9]
CC1=CC(C)(C)Nc2ccc3c(c21)C(c1cccc(Cl)c1)Oc1ccc(F)cc1-3 (configuration not stated) |  |  |  | 27 nM | 47% |  |  |  | 
CC1=CC(C)(C)Nc2ccc3c(c21)C(C)Oc1ccc(Cl)cc1-3 (configuration not stated) |  |  |  |  | 42% |  |  |  | 
C[C@H]1c2c(ccc3c2[C@H](c2ccc(Cl)cc2)Oc2ccccc2-3)NC(C)(C)[C@@H]1O |  | > 500 nM |  |  |  | 460 nM | 91% |  | 
C[C@H]1C(=O)C(C)(C)Nc2ccc3c(c21)[C@H](c1cccc(F)c1)Oc1ccccc1-3 | 8.7 nM | 28 nM | 114% | 26 nM | 107% |  |  | 864 nM | 504 nM
C[C@H]1C(=O)C(C)(C)Nc2ccc3c(c21)[C@H](c1cccc(C(F)(F)F)c1)Oc1ccccc1-3 | 16 nM | 123 nM | 66% | 63 nM | 103% |  |  | 250 nM | 807 nM
CC1C(=O)C(C)(C)Nc2ccc3c(c21)/C(=C/c1cccc(F)c1)Oc1ccccc1-3 (configuration not stated) | 8.7 nM | 3.5 nM | 155% | 25 nM | 83% |  |  | 4730 nM | 560 nM
C[C@@H]1C(=O)C(C)(C)Nc2ccc3c(c21)[C@H](c1ccc(Cl)cc1)Oc1ccccc1-3 |  |  | 122% |  | 97% |  |  | 331 nM | 1180 nM
C[C@@H]1C(=O)C(C)(C)Nc2ccc3c(c21)[C@H](c1cccc(F)c1)Oc1ccccc1-3 | 6.3 nM | 2.6 nM | 106% | 14.8 nM | 96% |  |  | 193 nM | 620 nM
CC1C(=O)C(C)(C)Nc2ccc3c(c21)/C(=C/c1ccccc1)Oc1ccccc1-3 (configuration not stated) | 17 nM | 4.9 nM | 133% | 18.3 nM | 93% |  |  | 680 nM | 1200 nM
CC1=CC(C)(C)Nc2ccc3c(c21)/C(=C/c1cccc(F)c1)Oc1ccccc1-3 |  |  |  | 51 nM | 55% |  |  |  | 
